Rev-erbA mod: Rev-erb alpha (human) modulation. activity, % at 10 µM. hit rate 0.79% among 370,000. P20393. Rev-erbα–FITC-DNA binding, fluorescence polarization, 90 min. AID 1259318;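 active = activity above about 14%, limit read from the data; passing the limit was not always enough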
NR2E3 ag-1: human photoreceptor-specific nuclear receptor agonism | Q9Y5X4 | inhibition of corepressor binding, % at 3.98 µM | CHO-S Gal4-NCOR/VP16-NR2E3 two-hybrid, luciferase | hit rate 0.35% among 360,000;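 active = inhibition above the mean of all tested compounds plus 3 SD, cut at about 70% in these data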;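 also: higher means lower luciferase signal from less NR2E3 corepressor binding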
Target sequence (Q9Y5X4 whole entry, looked up, the tested form may be a part): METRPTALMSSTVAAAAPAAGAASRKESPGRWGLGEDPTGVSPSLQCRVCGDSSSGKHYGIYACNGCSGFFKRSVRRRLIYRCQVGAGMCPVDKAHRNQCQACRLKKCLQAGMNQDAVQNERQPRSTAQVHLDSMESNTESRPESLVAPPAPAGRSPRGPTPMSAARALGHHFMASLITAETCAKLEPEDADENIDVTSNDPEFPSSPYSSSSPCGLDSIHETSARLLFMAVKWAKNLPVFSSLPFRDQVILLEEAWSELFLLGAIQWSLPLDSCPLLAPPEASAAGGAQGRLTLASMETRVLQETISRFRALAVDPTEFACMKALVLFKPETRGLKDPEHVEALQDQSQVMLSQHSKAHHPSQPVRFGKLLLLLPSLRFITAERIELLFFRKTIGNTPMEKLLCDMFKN
NR2E3 ag-2: agonists of human nuclear receptor NR2E3; GST-NR2E3/biotin-RetCOR TR-FRET, 1536-well; hit rate 0.12% among 320,000; Q9Y5X4; AID 2300; inhibition of corepressor binding, % at 4.78 µM;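 active = percent inhibition above the cutoff of mean plus 3 SD of all tested compounds, set per screening campaign, cut at about 20% in these data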
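Material: NR2E3–RetCOR corepressor complex | Quantity: 1.35 nM GST-tagged NR2E3 final | Schedule: 5 h at 4 °C | Replication: Singlicate compound wells | Reagent: RetCOR corepressor, biotinylated, 7 nM | Controls: Biotin wells as high control, 0.6% DMSO wells as low control | Signal: TR-FRET, Eu(K)-anti-GST donor, streptavidin-D2 acceptor, ex 340, em 617/671 nm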
PG9 Ab binder: small molecules binding HIV-1 gp120 antibody PG9; hit rate 0.43% among 360,000; inhibition, % at 6.7 µM; TR-FRET gp120-PG9 antibody binding; in the data active = inhibition above about 8.5%
PG9 bind confirm: PG9 antibody binding, confirmed; shares compounds with PG9 Ab binder; TR-FRET PG9 antibody binding, biochemical; inhibition, % at 6.7 µM; hit rate 90% among 1,500; in the data active = inhibition above about 9%
PGV04 Ab binding: counter-screen for PG9 binders: binding control antibody PGV04. shares compounds with PG9 Ab binder. hit rate 95% among 1,500. TR-FRET PGV04 antibody-gp120 binding, biochemical. inhibition, % at 6.7 µM; in the data active = inhibition above about 9.5%
Hits are given with their value; 0 = inactive; - = not tested or not shown. Shown are actives, neighbours in structure and some others; about 1.5% of the full set was active somewhere.

SMILES	Rev-erbA mod	NR2E3 ag-1	NR2E3 ag-2	PG9 Ab binder	PG9 bind confirm	PGV04 Ab binding
CCN(CC)C(=O)CSc1nnc(-c2ccc(C(C)(C)C)cc2)n1-c1ccc(Cl)cc1	0	-	-	-	-	-
O=C1c2cccc3c([N+](=O)[O-])c(O)cc(c23)C(=O)N1Nc1ccccc1	0	0	0	0	-	-
O=C(Nc1ccc(Br)cn1)c1cccc(C(=O)Nc2ccc(Br)cn2)c1	0	0	0	12	41	55
O=C1C(=O)N(CCCN2CCOCC2)C(c2ccc(Cl)cc2)/C1=C(\O)c1ccc2c(c1)OCCO2 (stereo not given)	0	0	0	10	23	27
COC(=O)C[C@H]1CC[C@@H]2[C@@H](COc3ccc(NC(=O)c4ccno4)cc3C(=O)N2C)O1	0	-	-	-	-	-
Cc1cccc(Cc2cnc(N3C(=N)SC(c4ccccc4)C3=O)s2)c1 (stereo not given)	0	0	0	0	-	-
O=C(Cc1ccccc1)Nc1nnc(-c2cccs2)s1	0	0	0	12	19	31
COC(=O)[C@]12C[C@H](CC(=O)N3CCCCC3)C(=O)N(CCc3ccc(OC)c(OC)c3)C1=C[C@H](C1CCCC1)O[C@@H]2C	0	-	-	-	-	-
CCCCCCCC(=O)N[C@H]1CC[C@@]23CCCN2C(=O)CCC[C@H]3[C@H]1CCC	0	-	-	-	-	-
CCC(=O)Nc1ccc(N2CCN(C(=O)c3ccccc3C)CC2)cc1	0	0	0	0	-	-
CCN1C(=O)C2(C(C(=O)c3cc4ccccc4o3)=C(O)C(=O)N2CCCN2CCOCC2)c2ccccc21 (stereo not given)	0	0	0	36	45	55
Cc1csc2c(=O)sc(NC(=O)c3ccc(F)cc3)nc12	0	0	0	0	-	-
S=c1nc[nH]c2c1[nH]c1ccc(Cl)cc12	0	0	0	34	15	17
Cc1c[nH]c2cccc(-c3ccc(OCc4ccccc4)cc3)c12	0	-	-	-	-	-
CC(C)(C)NS(=O)(=O)c1ccc2nc(NC(=O)c3ccc(N4C(=O)CCC4=O)cc3)sc2c1	0	0	0	48	46	64
COC(=O)c1cc(Br)c(=O)n(-c2cc(C)on2)c1	0	0	0	9.8	21	26
O=C(CSc1nc2ccccc2c(=O)n1Cc1ccc(F)cc1)NCc1cccs1	0	0	0	16	16	33
CC(C)c1ccc(CC(=O)N2CCC2(C)C(=O)Nc2cnc3ccccc3c2)cc1 (stereo not given)	0	0	-	0	-	-
COc1ccc(C2CCCN2C(=O)Nc2ccccc2)cc1OC (stereo not given)	0	0	0	13	0	0
CC(=O)O[C@]1(C(C)=O)CCC2C3C=C(Cl)C4=CC(=O)[C@@H]5C[C@@H]5[C@]4(C)C3CC[C@@]21C (stereo not given in full)	0	-	-	-	-	-
Cc1onc(-c2c(F)cccc2Cl)c1C(=O)Nc1nnc(-c2ccccc2)s1	0	0	0	9.6	15	23
Cc1nc2ccccc2n1CC(O)COc1ccc(Br)cc1 (stereo not given)	0	0	0	0	-	-
CCOC(=O)/C(C#N)=C/c1cc(C)n(-c2ccccc2)c1C	0	0	0	0	-	-
O=S1(=O)c2ccc(N3CCCC3)cc2Oc2ccccc2CN1Cc1cn(Cc2ccccc2C(F)(F)F)nn1	0	-	-	-	-	-
C[C@H](NC(=O)C[C@@H]1CC[C@H]2[C@@H](COC[C@H](O)CN2Cc2ccc(C(F)(F)F)cc2)O1)c1ccccc1	0	-	-	8.8	14	19
SMILES	Rev-erbA mod	NR2E3 ag-1	NR2E3 ag-2	PG9 Ab binder	PG9 bind confirm	PGV04 Ab binding
CCOc1cccc2cc(C(=O)NC(C)c3ccccc3)c(=N)oc12 (stereo not given)	0	0	0	9.0	9.2	15
CC(C)c1ccc(NC(=O)CSc2nc(=O)[nH]c3c2CCCC3)cc1	0	0	0	0	-	-
Cc1onc(-c2ccccc2Cl)c1C(=O)Nc1nnc(-c2ccc(Cl)cc2Cl)s1	0	0	0	15	39	55
C(=Nc1ccccc1)c1ccc[nH]1	0	0	-	0	-	-
CCN1CCCCC(NC(=O)c2ccc(C)cc2)C1=O (stereo not given)	0	-	-	-	-	-
CCCCN(CCCC)S(=O)(=O)c1ccc(C(=O)Nc2nnc(CSC)o2)cc1	0	0	0	0	-	-
CC(=O)c1ccc(OCCCC(=O)Nc2nnc(C3CC3)s2)cc1	0	0	-	8.7	18	25
COC1=CC(=O)C[C@@H](C)C12Oc1c(Cl)c(OC)cc(OC)c1C2=O (stereo not given in full)	0	-	-	-	-	-
C[C@H]1[C@@H](OC(=O)NCc2cccnc2)CC[C@@]23CCCN2C(=O)CCC[C@@H]13	0	-	-	-	-	-
Cn1ccc2c(N3c4ccccc4CCc4ccccc43)cc3c(c21)C1CCC3O1 (stereo not given)	0	0	-	19	0	0
O=C(Oc1ccc(-c2nccc(-c3ccccn3)n2)cc1)c1cccc(C(F)(F)F)c1	0	0	0	0	-	-
Cc1nnc(NC(=O)c2c(-c3ccccc3)noc2C)s1	0	0	0	0	-	-
CC(=O)c1ccc(N2CCN(S(=O)(=O)c3cccc(S(=O)(=O)N4CCOCC4)c3)CC2)cc1	0	0	0	16	18	27
COc1cccc(C(=O)CSc2nnc(-c3cccs3)o2)c1	0	0	0	0	-	-
COC(=O)[C@]12C[C@H](CC(=O)NCc3cccs3)C(=O)N(Cc3ccco3)C1=C[C@H](C(C)(C)C)O[C@@H]2C	0	-	-	-	-	-
Cc1sc2ncnc(N3CCC(C(=O)Nc4ccccc4C(C)(C)C)CC3)c2c1C	0	0	0	13	17	21
Cc1ccccc1CS(=O)(=O)Cc1ccc(C(=O)Nc2cccc(C)c2C)o1	0	-	-	-	-	-
OC(COc1cccc2ccccc12)CN1CCN(c2ccc(Cl)cc2)CC1 (stereo not given)	0	0	0	18	27	31
CCc1cc2c(SCC(=O)Nc3cc(C)on3)ncnc2s1	0	0	0	22	32	48
COc1cc(OC)cc(C(=O)Nc2ccc(-c3nc4ccccc4o3)cc2)c1	0	0	0	0	-	-
CCN1C(=C(C#N)C#N)C=Cc2cc(C)ccc21	0	0	0	23	20	31
COC(=O)CNC(=O)CNC1(C(=O)NCCc2c[nH]c3ccccc23)CCCCC1	0	-	-	-	-	-
CCOc1cc(C2C(C#N)=C(N)SC(N)=C2C#N)ccc1OCCN1CCOCC1	0	0	0	13	15	21
OC[C@@H](O)[C@H](O[C@@H]1O[C@H](CO)[C@H](O)[C@H](O)[C@H]1O)[C@H](O)[C@@H](O)CO	0	-	-	-	-	-
CC(C)(C)CCN1C[C@@H]2C(CNC(=O)c3cc(Cl)cc(Cl)c3)[C@@H]2C1 (stereo not given in full)	0	-	-	-	-	-
O=C(OCc1cn(Cc2c(F)cccc2F)nn1)N1CCCC1	0	-	-	-	-	-
O=S(=O)(c1ccc(Cl)cc1)N1CCN(c2ncccn2)CC1	0	0	0	16	26	32
CCOc1ccc2nc(NCCNC(=O)Nc3cccc(C)c3)c(C#N)cc2c1	0	0	0	9.8	15	32
CCn1c(=S)[nH]c2scc(-c3cccs3)c2c1=O	0	0	-	11	0	11
COc1ccc2c(c1)C(C)CC(C)(C)N2C(=O)CSc1ncn[nH]1 (stereo not given)	0	0	0	16	11	15

From PubChem
